{
  "source": "paper PMC11677264",
  "about": "(Biochemistry, 2023)",
  "key": {"[1]": {"biological_target": "T1, AmgK (N-acetylmuramic acid/N-acetylglucosamine kinase) (Pseudomonas aeruginosa, UniProt Q9I5U1)", "T1 sequence (Q9I5U1 whole entry)": "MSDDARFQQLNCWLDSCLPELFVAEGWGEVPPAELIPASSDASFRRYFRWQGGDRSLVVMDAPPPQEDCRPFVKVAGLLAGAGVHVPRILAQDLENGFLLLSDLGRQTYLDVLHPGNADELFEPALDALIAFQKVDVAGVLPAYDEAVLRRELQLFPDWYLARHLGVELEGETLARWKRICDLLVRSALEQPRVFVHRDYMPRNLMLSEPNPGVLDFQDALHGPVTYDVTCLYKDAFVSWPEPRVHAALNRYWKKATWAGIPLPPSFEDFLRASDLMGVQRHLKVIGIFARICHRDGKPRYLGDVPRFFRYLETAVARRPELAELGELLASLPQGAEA", "assay": "2D-ITC, fit to ordered-sequential rate equation", "type": "biochemical", "how_it_was_run": "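AmgK in the calorimeter cell (650 nM with NAM, 300 nM with NAG) with ATP at 13.5 mM. Eighteen 1 μL injections of NAM or NAG (160 mM syringe stock), ~800 μM sugar at the start of each, spaced ≥1200 s. Run ~8–10 h with stirring, in duplicate. Thermograms converted to rate versus [ATP] versus [sugar] data sets and fitted to the ordered-sequential equation.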"}, "[2]": {"biological_target": "T1, AmgK (N-acetylmuramic acid/N-acetylglucosamine kinase)", "assay": "pyruvate kinase/lactate dehydrogenase-coupled ATP-recycling assay, NADH at […] nm", "type": "biochemical"}, "[3]": {"tested_on": "Nc1ncnc2c1ncn2[C@@H]1O[C@H](COP(=O)(O)OP(=O)(O)OP(=O)(O)O)[C@@H](O)[C@H]1O", "assay": "purified protein", "details": "saturating NAG 4 mM"}},
  "data": [
    {"compound": "Nc1ncnc2c1ncn2[C@@H]1O[C@H](COP(=O)(O)OP(=O)(O)O)[C@@H](O)[C@H]1O", "note": "[ADP]", "values": [
      {"measurement": "Ki", "setting": "[1]", "result": "694 ± 128", "unit": "µM"}
    ]},
    {"compound": "Nc1ncnc2c1ncn2[C@@H]1O[C@H](COP(=O)(O)OP(=O)(O)NP(=O)(O)O)[C@@H](O)[C@H]1O", "note": "[AMP-PNP]", "values": [
      {"measurement": "Ki", "setting": "[2]", "result": "471 ± 169", "unit": "µM"}
    ]},
    {"compound": "AmgK (N-acetylmuramic acid/N-acetylglucosamine kinase) (Pseudomonas aeruginosa PAO1)", "values": [
      {"measurement": "Km", "setting": "[3]", "result": "70 ± 12", "unit": "µM"}
    ]}
  ]
}
